Sampled rows, rich in hits. Any-hit rate of the full collection: about 6.3%.
PostGolgi ctrl: growth of the yeast control strain, post-Golgi counter-screen | efflux-deficient yeast background strain, growth absorbance A615, 16 h | AID 738 | inhibition, % at 10 µM | 5% of 98,000 active
Ecoli tolC: growth inhibitors of E. coli BW25113 tolC mutant; 2.2% of 65,000 active; growth inhibition, % at 10 µM (by protocol); OD615;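 active = growth inhibition at or above a cutoff equal to the mean over every tested compound plus 3 SD, cut at about 60% in these data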;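 note: growth measured after 20 h incubation at 37 °C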
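signal = optical density read at 615 nm | test system = E. coli ΔtolC::kan strain BW25113 | timing = 20 h compound exposure of bacteria at 37 °C | buffer or medium = LB medium plus 50 µg/mL kanamycin | compound dosing = 10 µM final, single dose | evaluation = % inhibition of E. coli growth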
PostGolgi yeast: growth inhibition of a yeast mutant, post-Golgi transport screen | post-Golgi transport phenotypic cell assay | 0.9% of 98,000 active | inhibition, % at 10 µM;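 note: yeast cells grown in 1536-well plates; yeast grown about 18 h at 30C before absorbance read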
E coli WT exp: E. coli BW25113 growth inhibition, expanded screen. OD600 absorbance. 0.15% of 98,000 active. growth inhibition, % at 100 µM;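 active = growth inhibition above about 50% at one test dose, limit read from the data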;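 note: growth measured after 20 h incubation at 37 °C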
Of the large screens only hits and unclear results are named; the others gave an inactive call. Cut-off read from the data, not from the text of the source, unless noted: active = inhibition above about 30%; inactive = the rest.

CN(C)c1ccc(C(c2nnnn2CCOC(=O)Nc2ccc(Cl)cc2)N2CCOCC2)cc1 (stereo unspecified)	PostGolgi ctrl 34
O=C(C/C=N/OCc1c(Cl)cccc1Cl)c1ccc(Cl)cc1	none (no result: Ecoli tolC)
Cc1cc(C(=O)O)c(CCCN)s1	none
CCCn1c(=S)[nH]c2cc(C(=O)N3CCCC(C(=O)OCC)C3)ccc2c1=O (stereo unspecified)	none
O=C(CSc1nc2ccccc2o1)Nc1cc(C(F)(F)F)ccc1N1CCOCC1	PostGolgi ctrl 34 (no result: Ecoli tolC)
CCOc1cccc(-c2nnc3sc(C4CCCCC4)nn23)c1	PostGolgi ctrl 33
C=C(C)c1cccc(C(C)(C)NC(=O)N2CCN(C/C=C/c3ccccc3)CC2)c1	none (no result: Ecoli tolC)
Cc1cc(C)n(CC(O)CN2c3ccccc3Sc3ccccc32)n1 (stereo unspecified)	PostGolgi ctrl 43.2
CC(=O)N1CCN(c2ccc(NC(=O)c3ccc(N4CCCC4)c([N+](=O)[O-])c3)cc2Cl)CC1	none (no result: Ecoli tolC)
CC1CCN(c2nc3c(c(=O)[nH]c(=O)n3C)n2Cc2ccccc2Cl)CC1	PostGolgi ctrl 40
Cc1cc(N2CCN(c3ccccc3)CC2)nc(-c2ccccc2O)n1	PostGolgi ctrl 77, PostGolgi yeast 82 (no result: Ecoli tolC)
CC(C)N(Cc1nc(-c2ccc(Cl)cc2)no1)C(=O)CN(C)S(=O)(=O)c1ccc(Cl)cc1	PostGolgi ctrl 52
Cc1cc(NC(=O)COc2cccc(Oc3ccccc3)c2)no1	PostGolgi ctrl 31
CCC(C)n1c(-c2cccs2)nc2nc3ccccc3nc21 (stereo unspecified)	PostGolgi ctrl 35.5
COc1ccc(S(=O)(=O)N2CCC(C(=O)N3CCc4ccccc4C3)CC2)cc1	none
O=C(COc1ccc(Cl)cc1Cl)NC(=S)N1CCCc2ccccc21	none (no result: Ecoli tolC)
Cn1c(=O)[nH]c(=O)c2c1nc(Br)n2Cc1ccccc1Cl	none
O=C(c1cccs1)N1N=C(c2ccccc2)CC1c1ccccc1 (stereo unspecified)	PostGolgi ctrl 69 (no result: Ecoli tolC)
CCCn1c(SCc2ccon2)nc2ccccc2c1=O	none (no result: Ecoli tolC)
O=C(NCc1ccc2c(c1)OCO2)c1cc(-n2cnnc2)ccc1Cl	PostGolgi ctrl 45.9
OC(CNCC1CCCO1)Cn1c2ccc(Cl)cc2c2cc(Cl)ccc21 (stereo unspecified)	PostGolgi ctrl 103, PostGolgi yeast 90, E coli WT exp 65 (no result: Ecoli tolC)
CC(Sc1nnc(C2CCCCC2)n1N)C(=O)NCc1ccc2c(c1)OCO2 (stereo unspecified)	none
COc1nc(N(c2ccccc2)c2ccccc2)nc(-n2ccnc2)n1	PostGolgi ctrl 96, Ecoli tolC 94, PostGolgi yeast 94
Cc1cc2n(n1)C(c1ccc(O)cc1)Nc1ccccc1-2 (stereo unspecified)	none
Cc1ccc(C23CC4CC(CC(C(=O)N5CCOCC5)(C4)C2)C3)cc1	none (no result: Ecoli tolC)
Clc1ccc2nc(CN3CCCc4ccccc43)cn2c1	Ecoli tolC 61
CC(=O)OC1(C(F)(F)F)Oc2ccccc2NC1=O (stereo unspecified)	PostGolgi ctrl 44
O=C(N1CCN(c2ccccc2)CC1)C12CC3CC(CC(C3)C1)C2	PostGolgi ctrl 45
COc1cc(C)ccc1OCCCOc1ccccc1Cl	none (no result: Ecoli tolC)
CCCCOc1ccc(NC2=NC3(CCCCC3)N=C(N)N2)cc1	Ecoli tolC 99, E coli WT exp 59
Cc1cc(C)n(C(=O)c2ccc(NC(=O)C3COc4ccccc4O3)cc2)n1 (stereo unspecified)	PostGolgi ctrl 33
COCCCn1c(Cc2ccccc2)nnc1SCC(=O)N1CCCCC1	none
C=CCSc1nc(NC)c2sccc2n1	none (no result: Ecoli tolC)
COc1cccc(-c2nnc3sc(C4CCCCC4)nn23)c1	PostGolgi ctrl 33
COC(=O)c1cccc(Nc2nc3ccccc3nc2C)c1	PostGolgi ctrl 53
CCCCOc1ccccc1NC(=O)CC1SC(=NCC)N(CC)C1=O (stereo unspecified)	none
CCOC(=O)CCS(=O)(=O)c1ccc(-c2ccc(S(=O)(=O)CCC(=O)OCC)cc2)cc1	none (no result: Ecoli tolC)
Cc1ccc(OC(F)F)c(NC(=O)Nc2cccc(C(F)(F)F)c2)c1	PostGolgi ctrl 56 (no result: Ecoli tolC)
O=C(Nc1ncccc1O)c1cccc(S(=O)(=O)N2CCc3ccccc32)c1	PostGolgi ctrl 34
c1cncc(-c2nn3c(Cn4nnc5ccccc54)nnc3s2)c1	none
COc1ccc(C(C)(C)C)cc1NC(=O)Nc1ccc2c(c1)OCO2	PostGolgi ctrl 71, Ecoli tolC 65
Cc1cccc(C)c1NC(=O)C(NC=O)c1ccccc1Cl (stereo unspecified)	PostGolgi ctrl 31 (no result: Ecoli tolC)
O=C(CN1CCCCC1)Nc1cccc(-n2cnnn2)c1	none
Cc1onc(-c2ccccc2)c1C(=O)OCC(=O)c1ccccc1	Ecoli tolC 71
CC(C)(C)C(=O)Nc1ccnc(-c2cccnc2)n1	none (no result: Ecoli tolC)
CC(=O)Nc1ccc(Sc2ncccc2C(=O)Nc2ccc(F)cc2)cn1	none (no result: Ecoli tolC)
O=C(NCc1cccnc1)c1cc(S(=O)(=O)N2CCCCC2)ccc1Cl	none
Cc1cccc(N2CCN(c3nc4ccccc4n4cnnc34)CC2)c1C	PostGolgi ctrl 37
Cn1c(SCC(=O)NC2CC2)nnc1-c1cccc(NC(=O)c2ccccc2F)c1	none (no result: Ecoli tolC)
N/C(=N\OC(=O)CCC1CCCCC1)c1ccc([N+](=O)[O-])cc1	none (no result: Ecoli tolC)
CCC(C)(C)n1nnnc1C(c1ccncc1)N1CCC(Cc2ccccc2)CC1 (stereo unspecified)	none (no result: Ecoli tolC)
Cc1nnsc1NC(=O)OCC(C)(C)C	none (no result: Ecoli tolC)
O=C(N1CCN(Cc2ccccc2)CC1)C12CC3CC(CC(C3)C1)C2	none
O=C(COCC(=O)Nc1cccc(C(F)(F)F)c1)Nc1cccc(C(F)(F)F)c1	PostGolgi ctrl 43 (no result: Ecoli tolC)
CCC1CCCCN1C(=O)N[C@@H](Cc1ccccc1)C(=O)O (stereo partly specified)	none
O=S(=O)(NCc1ccco1)N1CCOCC1	none
CC(=O)Nc1cccc(NC(=O)c2cc3ccccc3o2)c1	none
Cc1cc2c(cc1C)CSC(c1ccc3ccccc3c1O)SC2	none (no result: Ecoli tolC)
CC(C)(C)NC(=O)c1ccc(COc2ccccc2Br)o1	PostGolgi ctrl 33
Cc1ccc(NC(=S)c2nc3ccccc3[nH]2)cc1	PostGolgi ctrl 51 (no result: Ecoli tolC)
COc1ccccc1OCc1ccc(C(=O)NC(C)(C)C)o1	none
COc1ccc(C(=O)CSc2nnc(-c3ccc(S(=O)(=O)N4CCOCC4)cc3)o2)cc1	none
Cc1sc2nc(CN(Cc3cccs3)C(=O)NC3CCCCC3)[nH]c(=O)c2c1C	PostGolgi ctrl 42.8, Ecoli tolC 89.3
O=C(CN1CCN(c2cccc(C(F)(F)F)c2)CC1)Nc1cccc(C(F)(F)F)c1	PostGolgi ctrl 35 (no result: Ecoli tolC)
O=C1CCc2cc(S(=O)(=O)NCCC(=O)N3CCN(c4cccc(Cl)c4)CC3)ccc2N1	none
O=C(N/N=C/c1ccc(Br)cc1)c1ccccc1-n1cccc1	PostGolgi ctrl 31 (no result: Ecoli tolC)
COc1cc(C(=O)NCc2cccc3ccccc23)cc(Cl)c1OC	PostGolgi ctrl 39 (no result: Ecoli tolC)
Fc1ccc(Sc2nc(-c3ccccc3)nnc2C(F)(F)F)cc1	PostGolgi ctrl 72 (no result: Ecoli tolC)

Assay outcomes deposited in PubChem by SRMLSC.
